PLC-beta3 inh: PLC-beta3 (human) inhibition, primary screen | 370,000 compounds, 0.18% hits | Purified PLC-beta3, fluorogenic substrate, fluorescence | inhibition, % at 12.2 µM | AID 720704 | Q01970; in the data active = inhibition above about 11%;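 also: 0% = median of compound wells on plate and 100% = full blocker control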
PLCg1 inh: inhibitors of human phospholipase C gamma1 | P19174 | purified PLC-gamma1, fluorogenic substrate, fluorescence | inhibition, % at 12.2 µM | 370,000 compounds, 0.84% hits | AID 720700; in the data active = inhibition above about 9.5%
proCasp7 act: counter-screen: procaspase-7 (human) activation. P55210. recombinant procaspase-7, Ac-DEVD-pNA absorbance 405 nm; D23A/D198A/D206A triple mutant, cannot self-cleave; scale: DMSO 0, 5 µM enzyme 100. activation, % at 8.5 µM. 330,000 compounds, 0.093% hits. AID 463210;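 active = percent activation above the screen-wide mean plus 3 SD, cut at about 25% in these data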
Target sequence (P55210 whole entry D23A/D198A/D206A): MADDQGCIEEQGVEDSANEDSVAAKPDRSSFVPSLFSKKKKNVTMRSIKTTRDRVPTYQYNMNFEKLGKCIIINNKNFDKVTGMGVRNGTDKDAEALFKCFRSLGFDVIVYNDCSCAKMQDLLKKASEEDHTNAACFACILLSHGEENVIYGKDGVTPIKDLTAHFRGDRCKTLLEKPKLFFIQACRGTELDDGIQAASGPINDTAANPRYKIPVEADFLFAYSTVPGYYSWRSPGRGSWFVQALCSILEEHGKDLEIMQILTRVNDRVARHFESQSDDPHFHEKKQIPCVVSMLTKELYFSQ
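Assay system – Uncleavable procaspase-7 mutant enzyme · Quantity – 2 µM procaspase-7 mutant as dispensed · Times – 1 h preincubation, 2 h reaction · Dosing – single nominal 8.5 µM compound dose, 0.8% DMSO final · Buffer or medium – Zinc-free 50 mM HEPES buffer, pH 7.4, with NaCl and Triton X-100 · Detection – Epi-absorbance of released pNA at 405 nm, two timepoints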
procasp3 activ: activates human procaspase-3; P42574; recombinant procaspase-3 D3A, Ac-DEVD-pNA absorbance 405 nm; activation, % at 8.5 µM; 330,000 compounds, 0.11% hits; AID 463141;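 active = activation above the mean of all tested compounds plus 3 SD, cut at about 21% in these data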;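 also: 0% = DMSO alone and 100% = DMSO wells spiked with extra 5 µM PC-3 D3A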
Target sequence (P42574 whole entry D9A/D28A/D175A): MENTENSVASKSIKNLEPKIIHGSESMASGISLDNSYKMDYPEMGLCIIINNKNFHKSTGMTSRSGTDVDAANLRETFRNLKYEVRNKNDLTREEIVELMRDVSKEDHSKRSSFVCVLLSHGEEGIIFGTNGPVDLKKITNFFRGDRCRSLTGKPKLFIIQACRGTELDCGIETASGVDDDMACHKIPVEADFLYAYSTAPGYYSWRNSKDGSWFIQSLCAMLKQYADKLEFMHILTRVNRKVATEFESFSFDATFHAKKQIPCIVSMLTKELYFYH
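Evaluation: percent activation relative to control range; Material: Procaspase-3 D3A mutant, all three cleavage aspartates alanine; Compound: single dose, 8.5 µM nominal compound, 0.8% DMSO; Replication: one well per compound; Signal: absorbance at 405 nm, 0 and 120 min; Schedule: 1 h preincubation plus 2 h reaction at 25 °C.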
sPLA2-III inh: Inhibits HGIII-sPLA2 liposome hydrolysis, primary screen | Q9NZ20 | inhibition, % at 12.2 µM | QFRET BODIPY PC-A2 liposome hydrolysis, fluorescence | AID 743126 | 370,000 compounds, 0.56% hits;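 active = inhibition above mean plus 3 SD of compounds lying within the high and low control bounds, cut at about 19% in these data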;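 also: 0% = median of test compound wells and 100% = no enzyme DMSO wells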
Arr AP2 block: blocks beta-arrestin peptide binding to AP2 adaptin; 340,000 compounds, 0.31% hits; AID 504490; inhibition, % at 10 µM; FITC-arrestin peptide / GST-AP2 beads, flow cytometry; AP2 beta2 appendage carries R879A mutation;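 active = inhibition above a set limit, near 3 SD of compounds lacking own fluorescence, cut at about 54% in these data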;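 also: plate controls were DMSO wells for no effect and 5 µM unlabelled arrestin peptide for full effect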
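Test system: GST-tagged AP2 beta2-adaptin appendage (R879A) on 4 µm glutathione beads; also added: fluorescein-tagged arrestin peptide at 50 nM final; timing: 12 min plus 1 h, RT; signal: flow cytometry, FL1 (488/535 nm); read-out: percent drop in bead-associated FITC signal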
PC3 dual counter: counter-screen for dual procaspase-3/7 activators: human procaspase-3 activation; shares compounds with proCasp7 act; recombinant PC-3 D3A, Ac-DEVD-pNA absorbance 405 nm; aspartates 9, 28, 175 changed to alanine; 100% = enzyme control; 290 tested, under 10 active; activation, % at 8.5 µM;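 active = mean percent activation across triplicates above a set limit taken from the earlier primary procaspase-3 screen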;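 also: 0% = DMSO wells and 100% = DMSO wells with 5 µM added PC-3 D3A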
Procasp7 act: procaspase-7 (human) activation, dual activator confirmation | shares compounds with proCasp7 act | recombinant procaspase-7, Ac-DEVD-pNA absorbance 405 nm; D23A/D198A/D206A mutant that cannot self-cleave | activation, % at 8.5 µM | 290 tested, under 10 active | AID 493115;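 active = mean activation above a set limit carried over from the earlier primary screen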;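 also: 0% = DMSO only and 100% = DMSO with added 5 µM PC-7 enzyme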
* hit, by the source's call; i = inactive; · = no result shown. Sampled rows, rich in hits. Any-hit rate of the full collection: about 1.9%.

SMILES	PLC-beta3 inh	PLCg1 inh	proCasp7 act	procasp3 activ	sPLA2-III inh	Arr AP2 block	PC3 dual counter	Procasp7 act
CC(C)(C)NC(=S)NNC(=O)[C@H]1C[C@@H]1c1ccccc1	-7	-1	12	-1	11	-9	·	·
Cc1ccc2nc(-c3ccc(NC(=O)C(C)Sc4nncs4)cc3)sc2c1 (stereo not drawn)	-68	-43	30*	3	-24	48	2	-2
COc1ccc(C2CC(c3ccccc3)=NN2c2ccc(S(N)(=O)=O)cc2)cc1OC (stereo not drawn)	i	i	26*	10	-26	20	-29	-36
Cc1ccc(NC2CCCN(C(=O)CSc3ccccn3)C2)cc1C (stereo not drawn)	-7	-2	·	·	-3	37	·	·
Cc1ccc(Cl)cc1C1=CC(=O)C[C@H](c2ccc(F)cc2)C1	-7	-5	27*	3	-1	4	0	0
O=C(Nc1cccc(O)c1)c1cccc(S(=O)(=O)N2CCCC2)c1	0	0	26*	-7	-8	-9	1	1
CSc1ccccc1NC(=O)c1cc2c(=O)n3ccccc3nc2s1	-37	-23	39*	-6	5	0	-29	-35
COc1ccc(N=C2SCC(c3ccc([N+](=O)[O-])cc3)=NN2CCO)cc1	-3	3	-13	-11	-1	6	·	·
COc1cccc(C=NCC(C)N=Cc2cccc(OC)c2O)c1O (stereo not drawn)	0	4	82*	7	3	12	-1	-1
O=[N+]([O-])c1ccccc1C1Nc2cccc3cccc(c23)N1	0	1	-4	-11	1	9	·	·
N#Cc1c(C(F)(F)F)cc(-c2ccco2)nc1SCc1ccncc1	-172	-145	-10	-16	-1	5	·	·
Nc1c(C(=O)N2CCN(c3ccccc3)CC2)nnn1Cc1ccc(Cl)cc1	4	1	·	·	2	·	·	·
Cc1ccc(Cn2cccc(-c3nc4ccccc4s3)c2=O)cc1	-357	-262	43*	11	-2	4	-29	-34
c1csc(CNc2ncnc3ccc(-c4ccc5c(c4)OCO5)cc23)n1	-221	-166	·	·	0	·	·	·
CCS(=O)(=O)N1CCC(C(=O)NCCN2CCN(Cc3ccccc3)CC2)CC1	3	1	3	7	1	19	·	·
O=C(O)CC(C(=O)NCc1ccccc1)C1CCCO1 (stereo not drawn)	3	0	27*	-6	9	4	2	1
CN(C)CC(O)CN1C(=O)NC(C)(C)C1=O (stereo not drawn)	2	1	1	-11	2	-2	·	·
N#CCNC(=O)c1nn2c(C(F)(F)F)cc(-c3ccccc3)nc2c1Br	-3	-1	26*	-10	1	-11	0	1
O=C(NC(NC1CCS(=O)(=O)C1)C(=O)c1ccccc1)c1ccc(Cl)cc1 (stereo not drawn)	1	-2	47*	6	-4	-8	2	3
N#Cc1ccsc1NC(=O)CCN1CCN(C(c2ccccc2)c2ccccc2)CC1	-5	5	2	9	-7	-2	·	·
NS(=O)(=O)c1ccc(N2N=C(c3ccccc3)CC2c2cccc(F)c2)cc1 (stereo not drawn)	i	i	67*	40*	-23	5	-30	-37
NS(=O)(=O)c1ccc(N2N=C(c3ccccc3)CC2c2ccccc2Br)cc1 (stereo not drawn)	i	i	68*	26*	-2	3	-28	-35
COc1ccc(-c2cc3nc(-c4ccccc4)cc(N4CCCC(O)C4)n3n2)cc1 (stereo not drawn)	-456	-439	58*	29*	5	·	-2	-5
O=C(N/N=C/c1c[nH]c2ccccc12)c1cc(-c2ccc3ccccc3c2)n[nH]1	-14	-14	31*	9	-2	13	3	-1
COc1ccccc1NC(=O)Nc1cccc(NC(C)=O)c1	-5	0	74*	2	4	-4	2	0
SMILES	PLC-beta3 inh	PLCg1 inh	proCasp7 act	procasp3 activ	sPLA2-III inh	Arr AP2 block	PC3 dual counter	Procasp7 act
C=CCSc1nnc(-c2cc3c(s2)-c2ccccc2CC3)o1	i	-481	28*	18	-1	3	-29	-27
O=C1/C(=C\c2ccccn2)SC(=S)N1Nc1ncc(C(F)(F)F)cc1Cl	·	·	-27	-28	·	13	·	·
CCOC(=O)c1ccccc1NC(=O)COC(=O)c1ccc(C)c(S(=O)(=O)N2CCOCC2)c1	1	0	8	5	3	-5	·	·
c1ccc(C2=NN(c3ccccc3)CC2)cc1	i	-421	39*	36*	-10	4	-30	-34
COCC(=O)Nc1cccc(Br)c1	6	5	26*	5	3	6	3	-3
CCC(=O)NC(=S)NNC(=O)c1ccccc1[N+](=O)[O-]	-5	-2	-44	-27	-4	7	·	·
O=c1c(-c2nc3ccccc3s2)cccn1Cc1ccccc1	i	-379	56*	6	-3	4	-29	-35
CCOc1ccccc1Nc1nnc(SCC(=O)Nc2cccc(S(=O)(=O)NC3=NCCCCC3)c2)s1	-4	2	-2	-2	-13	-12	·	·
COCCn1c(SCC(=O)Nc2cccc(OC)c2)nnc1-c1ccccc1	4	1	7	4	-5	-1	·	·
COc1ccc(S(=O)(=O)N2CCC3(CC2)OCCO3)cc1	5	1	1	-5	-2	-1	·	·
COc1cc(OC)cc(C(=O)Nc2cccc3ccccc23)c1	-7	2	7	3	-4	-5	·	·
CS(=O)(=O)N1N=C(c2ccco2)CC1c1ccco1 (stereo not drawn)	-8	-1	36*	-15	-1	5	-8	-14
NS(=O)(=O)c1ccc(N2N=C(c3ccccc3)CC2c2cccc(Br)c2)cc1 (stereo not drawn)	i	i	32*	29*	-8	11	-31	-34

Screens (PubChem)
